PAFAH1B2 FP inh: blocks human PAF acetylhydrolase 1b catalytic subunit 2 | P68402 | recombinant PAFAH1B2, FP-rhodamine activity probe, fluorescence polarization | inhibition, % at 3.39 µM | actives 1.2% (n = 340,000) | AID 492953;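 active means inhibition above the mean of all tested compounds plus 3 SD, cut at about 24% in these data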
Target sequence (P68402 whole entry, looked up): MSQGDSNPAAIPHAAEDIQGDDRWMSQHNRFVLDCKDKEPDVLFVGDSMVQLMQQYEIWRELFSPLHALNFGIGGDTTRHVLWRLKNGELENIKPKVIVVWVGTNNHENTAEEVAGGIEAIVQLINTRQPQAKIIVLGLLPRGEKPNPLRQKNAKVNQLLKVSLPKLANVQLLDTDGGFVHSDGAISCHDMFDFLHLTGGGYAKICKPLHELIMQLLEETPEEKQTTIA
PAFAH1B3 FP inh: PAFAH1B3 (human) inhibition | Q15102 | inhibition, % at 3.39 µM | actives 0.28% (n = 340,000) | recombinant PAFAH1B3, FP-rhodamine probe, fluorescence polarization | AID 492972;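 active means inhibition above the screen-wide average of all tested compounds plus 3 SD, cut at about 25% in these data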
Target sequence (Q15102 whole entry, looked up): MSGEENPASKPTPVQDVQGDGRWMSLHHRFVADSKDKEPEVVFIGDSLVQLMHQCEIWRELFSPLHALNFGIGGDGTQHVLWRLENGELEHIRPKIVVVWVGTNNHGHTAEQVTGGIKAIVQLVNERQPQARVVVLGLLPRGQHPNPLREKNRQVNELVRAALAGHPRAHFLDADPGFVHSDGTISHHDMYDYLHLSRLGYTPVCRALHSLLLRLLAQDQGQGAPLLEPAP
ASAP1 GAP inh: blocks human ASAP1-stimulated Arf1 GTP hydrolysis. inhibition, % at 16.5 µM. GDP FP detection. actives 0.19% (n = 360,000); in the data active means inhibition above about 25%
PAFAH2 inh: inhibitors of human PAFAH2. inhibition, % at 3.39 µM. actives 0.99% (n = 340,000). AID 492956. Q99487. recombinant PAFAH2, FP-rhodamine activity probe, fluorescence polarization;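 active means inhibition above the mean over all tested compounds plus 3 SD, cut at about 30% in these data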;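 further: inhibitors block probe labeling of enzyme so polarization drops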
ARFGAP1 inhibitor: inhibitors of rat ARFGAP1; Q62848; Arfgap1-stimulated ARF1 GTP hydrolysis, GDP FP detection; inhibition, % at 16.5 µM; actives 0.26% (n = 360,000);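 active means inhibition above a per-plate limit, mean inhibition of low control wells plus 3 SD, cut at about 25% in these data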
Target sequence (Q62848 1-136 limits assumed): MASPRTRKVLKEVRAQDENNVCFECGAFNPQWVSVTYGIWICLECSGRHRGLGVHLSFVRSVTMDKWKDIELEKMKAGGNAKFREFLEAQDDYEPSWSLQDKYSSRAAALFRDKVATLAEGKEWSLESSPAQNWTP
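Assay system: Rat Arfgap1 GAP domain (His6, aa 1-136), purified enzyme | Buffer or medium: HEPES 25 mM pH 7.5, NaCl 150 mM, MgCl2, DTT | Schedule: GTP hydrolysis reaction 2 h at 25 °C | Signal: FP of antibody-bound GDP Alexa 633 tracer, ex 620/em 688 nm | Measure: Percent inhibition of Arfgap1-stimulated GTP hydrolysis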
pPAFAH FP inh: inhibitors of human plasma PAF acetylhydrolase (pPAFAH); Q13093; recombinant pPAFAH, FP-rhodamine probe fluorescence polarization; inhibition, % at 3.39 µM; actives 1.5% (n = 330,000); AID 463082;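 active means inhibition above the mean inhibition across the screen plus 3 SD, cut at about 25% in these data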;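 further: inhibitors block binding of the rhodamine activity-based probe so polarization drops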
ARFGAP1 confirm: rat ARFGAP1 inhibition, confirmed | inhibition, % at 16.5 µM | ARFGAP1-stimulated ARF1 GTP hydrolysis, GDP tracer FP | shares compounds with ARFGAP1 inhibitor | AID 651608 | actives 30% (n = 890);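 active means average inhibition over triplicates above the hit cutoff set in the earlier primary screen, cut at about 25% in these data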
Each line names hits and unclear results; the compound was inactive in the other large screens (follow-up assays come after a bar, where shown). This is a sample that favours compounds with a hit; in the whole collection about 2.7% have one here.

CCOc1cc(/C=C2\SC(=N)N(c3nonc3N)C2=O)ccc1OCCN1CCOCC1	ARFGAP1 inhibitor 32 | ARFGAP1 confirm 38
Cn1c(SCC(=O)c2ccc(O)c(O)c2)nnc1-c1ccccc1	none (no result: pPAFAH FP inh)
O/N=C\c1ccc2noc(-c3ccc(Cl)cc3)c2c1	ARFGAP1 inhibitor 25 | ARFGAP1 confirm 29
Cc1cnc2nc(-c3ccccc3)ccc2c1	ARFGAP1 inhibitor 26 (no result: PAFAH1B2 FP inh, PAFAH1B3 FP inh, PAFAH2 inh, pPAFAH FP inh) | ARFGAP1 confirm inactive
CCNc1nc(-c2sc(NC(=O)C(C)(C)C)nc2C)c(-n2cc(-c3ccccc3)nn2)s1	ARFGAP1 inhibitor 32 (no result: PAFAH1B2 FP inh, PAFAH1B3 FP inh, PAFAH2 inh, pPAFAH FP inh) | ARFGAP1 confirm inactive
CCCCNc1nc2ccccc2n1CC(=O)N1CCc2ccccc2C1	ARFGAP1 inhibitor 47 | ARFGAP1 confirm inactive
O=C(NCc1ccccc1)c1ccc2nccnc2c1	none
O=C(O)c1ccc(CN(c2ccccc2)S(=O)(=O)c2ccccc2)cc1	none
COc1ccc(-c2nnn(CC(=O)NCc3ccc4c(c3)OCO4)n2)cc1OC	none
Cc1nn(C)c(Cl)c1/C=N/OC(=O)c1ccccc1	ARFGAP1 inhibitor 32 | ARFGAP1 confirm inactive
CCn1c(COc2cc(C)ccc2C(C)C)nnc1SCC(=O)Nc1nccs1	ARFGAP1 inhibitor 25 | ARFGAP1 confirm inactive
O=C(CSc1ccc(Cl)cc1)Nc1ccc(-c2nc3ccccc3[nH]2)cc1	ARFGAP1 inhibitor 25 | ARFGAP1 confirm inactive
Nc1ccc2nc(-c3cccc(-c4nc5ccc(N)cc5[nH]4)c3)[nH]c2c1	PAFAH1B2 FP inh 24, PAFAH1B3 FP inh 31, ARFGAP1 inhibitor 60 | ARFGAP1 confirm 106
COc1cccc(CNC(=O)[C@H]2CCCN2C(=O)[C@H]2CCCN2C(=O)c2ccccc2)c1	none (no result: PAFAH1B2 FP inh, PAFAH1B3 FP inh, PAFAH2 inh, pPAFAH FP inh)
O=C(COC(=O)/C=C/c1ccc2c(c1)OCO2)Nc1ccc(S(=O)(=O)N2CCCC2)cc1	none
NC(=O)c1ccc(NCCc2cccs2)cc1	none (no result: PAFAH1B2 FP inh, PAFAH1B3 FP inh, PAFAH2 inh, pPAFAH FP inh)
CCOC(=O)c1cc2c(=Cc3ccc(N(C)C)cc3)c3ccccc3n2[n+]1C	ARFGAP1 inhibitor 29 (no result: pPAFAH FP inh) | ARFGAP1 confirm inactive
Cc1cc(C)c2c(ccc3ccccc32)n1	none (no result: pPAFAH FP inh)
CCC(=O)N1CCN=C1SCc1ccccc1Cl	ARFGAP1 inhibitor 29 | ARFGAP1 confirm inactive
C[C@@H]1Cc2c(O)c(O)cc(O)c2C(=O)O1	none (no result: ASAP1 GAP inh, ARFGAP1 inhibitor)
CN(C(=O)c1ccc(NC(=O)C2CCN(C(=O)OC(C)(C)C)CC2)cc1)C1CC1	ARFGAP1 inhibitor 25 | ARFGAP1 confirm inactive
O=C(COc1ccccc1Cl)Nc1cc(Cl)ccc1O	none (no result: pPAFAH FP inh)
C[C@@H]1CCCCO[C@H](CN(C)Cc2ccc(C(=O)O)cc2)[C@H](C)CN([C@@H](C)CO)C(=O)c2cc(NC(=O)Nc3ccc(C(F)(F)F)cc3)ccc2O1	ARFGAP1 inhibitor 25 (no result: PAFAH1B2 FP inh, PAFAH1B3 FP inh, PAFAH2 inh, pPAFAH FP inh) | ARFGAP1 confirm inactive
COc1ccccc1NC(=O)Cc1cccc2ccccc12	none
CCCNS(=O)(=O)c1cc2c3c(c1)C(C)C(=O)N3CCC2 (stereo not drawn)	none
O=C(NCCC(=O)N1CCN(C(=O)c2ccco2)CC1)c1ccc(Br)cc1	none
CCOC(=O)Cc1nc(-c2cccc(C(F)(F)F)c2)no1	ARFGAP1 inhibitor 27 | ARFGAP1 confirm inactive
O=C(NNC(=S)NC(=O)C12CC3CC(CC(C3)C1)C2)c1ccncc1	PAFAH1B2 FP inh 45, ARFGAP1 inhibitor 37 | ARFGAP1 confirm inactive
CC[C@H](CO)Oc1cc(NCc2cccc(N)c2)c2ncn(C(C)C)c2c1	ARFGAP1 inhibitor 27 (no result: PAFAH1B2 FP inh, PAFAH1B3 FP inh, PAFAH2 inh, pPAFAH FP inh) | ARFGAP1 confirm inactive
CCCCN1CC(COCc2ccccc2)Oc2cccc(N3CCCCC3)c2S1(=O)=O (stereo not drawn)	none (no result: PAFAH1B2 FP inh, PAFAH1B3 FP inh, PAFAH2 inh, pPAFAH FP inh)
O=C(NCc1ccncc1)Nc1ccc(Cc2ccc(NC(=O)NCc3ccncc3)cc2)cc1	ARFGAP1 inhibitor 27 (no result: PAFAH1B2 FP inh, PAFAH1B3 FP inh, PAFAH2 inh, pPAFAH FP inh) | ARFGAP1 confirm 56
O=C(O)c1ccc(Cl)c(S(=O)(=O)N(Cc2ccccc2)c2ccccc2)c1	none
CCCCc1c(-c2ccccc2OC)ncn1Cc1cc(F)ccc1F	none (no result: PAFAH1B2 FP inh, PAFAH1B3 FP inh, PAFAH2 inh, pPAFAH FP inh)
CC(C)(CO)CNC1CCCN(C2Cc3ccccc3C2)C1 (stereo not drawn)	ARFGAP1 inhibitor 25 | ARFGAP1 confirm inactive
O=C(c1ccco1)N1CCN(C(=O)C23CC4CC(CC(C4)C2)C3)CC1	none
COc1ccc(C(=O)Nc2ccc(N3CCCC3)cc2)cc1	ARFGAP1 inhibitor 25 | ARFGAP1 confirm 87
O=C(N/N=C/c1ccc(O)cc1O)c1ccc(CN2C(=O)c3cccc4cccc2c34)cc1	PAFAH1B2 FP inh 43, PAFAH1B3 FP inh 35, PAFAH2 inh 39, ARFGAP1 inhibitor 27, pPAFAH FP inh 30 | ARFGAP1 confirm 80
COc1ccc(-n2c(=O)c3c4c(sc3n(CC(=O)Nc3cc(C)[nH]n3)c2=O)CCCC4)c(OC)c1	ARFGAP1 inhibitor 33 | ARFGAP1 confirm 33
CC(=O)N1C[C@@H](CO)[C@@H](N(C)C(=O)Nc2cccc3ccccc23)C[C@H]1c1ccccc1	none (no result: PAFAH1B2 FP inh, PAFAH1B3 FP inh, PAFAH2 inh, pPAFAH FP inh)
CN(C)/C=C/C1=C([N+](=O)[O-])C(c2cccc([N+](=O)[O-])c2)NC(=O)N1 (stereo not drawn)	ARFGAP1 inhibitor 28 | ARFGAP1 confirm inactive
CC(C)N(C[C@@H]1CSCCS(=O)(=O)N1)C(C)C	none (no result: PAFAH1B2 FP inh, PAFAH1B3 FP inh, PAFAH2 inh, pPAFAH FP inh)
COc1cccc(NC(=O)COC(=O)c2ccc3c(c2)OCCO3)c1	none (no result: PAFAH1B2 FP inh, PAFAH1B3 FP inh, PAFAH2 inh, pPAFAH FP inh)
C=CC[C@]12C[C@@]3(O[C@H](c4ccc(C(F)(F)F)cc4)N=C3C[C@H](c3ccc(OC)cc3)[C@H]1C)N(Cc1ccncc1)C2=O	none (no result: PAFAH1B2 FP inh, PAFAH1B3 FP inh, PAFAH2 inh, pPAFAH FP inh)
Cc1cc2c(c(=O)o1)[C@@]1(C(=O)N(C)c3cccc(Br)c31)C1=C(CCCC1=O)O2	none (no result: PAFAH1B2 FP inh, PAFAH1B3 FP inh, PAFAH2 inh, pPAFAH FP inh)
CCCCOc1ccc2c(c1)C(=O)c1cc(O)ccc1-2	none
CC12CCC(=O)N1C(C(=O)NCCN1C(=O)S/C(=C\c3ccc(OC(F)F)cc3)C1=O)CS2 (stereo not drawn)	ARFGAP1 inhibitor 25 | ARFGAP1 confirm inactive
Nc1ccc2cc3[nH]c4cc(N)ccc4c3nc2c1	ARFGAP1 inhibitor 46 (no result: pPAFAH FP inh) | ARFGAP1 confirm 73
CCCCCCCCN1C(=O)N(Cc2ccc(OC)cc2)S(=O)(=O)c2ccc(F)cc21	none (no result: PAFAH1B2 FP inh, PAFAH1B3 FP inh, PAFAH2 inh, pPAFAH FP inh)
O=C(CCCc1ccccc1)N=C1SC2CS(=O)(=O)CC2N1c1ccccc1F (stereo not drawn)	ARFGAP1 inhibitor 29 | ARFGAP1 confirm inactive
